Screening data from PubChem.
In the library only some 2.3% were active in any assay of this set; here they are far more common.
ERp5 block = inhibitors of human ERp5; Q15084; ERp5 insulin aggregation, absorbance 650 nm, 90 min; inhibition, % at 9.99 µM; 350,000 tested, 0.05% active; AID 651711;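 active = mean replicate inhibition above about 25%, with every replicate also reaching it, limit read from the data, passing the limit was not always enough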
Target sequence (Q15084 whole entry, looked up): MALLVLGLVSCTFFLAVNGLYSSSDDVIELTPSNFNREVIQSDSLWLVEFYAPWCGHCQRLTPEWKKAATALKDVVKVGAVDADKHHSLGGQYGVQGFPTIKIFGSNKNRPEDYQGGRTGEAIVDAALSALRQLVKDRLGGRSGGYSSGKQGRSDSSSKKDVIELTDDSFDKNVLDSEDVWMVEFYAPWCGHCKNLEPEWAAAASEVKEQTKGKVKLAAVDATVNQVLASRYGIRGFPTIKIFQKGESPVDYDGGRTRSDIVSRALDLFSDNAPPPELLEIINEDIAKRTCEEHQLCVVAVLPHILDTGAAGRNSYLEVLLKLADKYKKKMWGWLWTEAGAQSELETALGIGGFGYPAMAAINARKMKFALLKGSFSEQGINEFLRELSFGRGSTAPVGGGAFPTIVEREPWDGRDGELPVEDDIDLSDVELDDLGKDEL
PDI inh = inhibitors of human protein disulfide isomerase; inhibition, % at 10 µM; PDI insulin aggregation turbidity, A650, 90 min; AID 588391; 350,000 tested, 0.052% active;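 active = mean inhibition across replicates of 30% or more, whatever share of single replicates reach that level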
F508del corr = correctors of CFTR F508del function in bronchial epithelial cells; 350,000 tested, 0.36% active; CFBE cells, YFP halide quenching; stimulated with forskolin plus potentiator P3; % fluorescence drop versus neutral controls; activity (quench increase), % at 7.58 µM;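 active = mean added fluorescence quench of at least 8% versus neutral control, with both replicates also reaching 8%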;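 also: cells transiently co-express mutant CFTR-F508del with the halide-sensitive YFP; corrector assay measuring rescue of mutant channel to the surface after 24 h compound exposure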
Statin myotox sup = suppression of simvastatin myotoxicity; C2C12 myotubes + simvastatin, ATP luminescence, 48 h; scaled: DMSO 0, geranylgeraniol control 100; 330,000 tested, 0.78% active; rescue of ATP level, % at 7.49 µM;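 active = mean ATP rescue above about 67%, or every replicate alone reaching that limit, limit read from the data, passing the limit was not always enough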;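 also: myotubes were challenged with 10 µM simvastatin during compound exposure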
Cneo AK release = causes C. neoformans cell lysis; lysis activity, % at 15 µM; adenylate kinase release luminescence, 4 h; normalised: neutral wells 0, clomiphene wells 100; AID 651654; 360,000 tested, 0.2% active;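 active = mean lysis activity across replicates of at least 80%, whatever share of replicates individually reach that level; inactive = mean lysis activity below 80%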
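Assay system: C. neoformans cells. Amount: yeast cell density of 5 × 10^6 cells/mL. Technique: AK luminescence. Buffer or medium: YPD. Times: static 4 h at 37 °C with compound, 1 h detection. Dosing: single-point compound dose. Read-out: lysis from increased AK signal.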
DENV2 CPE rescue = inhibitors of DENV2 cytopathic effect; DENV2-infected cells, cytopathic effect rescue, plate reader; CPE inhibition, % at 9.99 µM; 350,000 tested, 1.7% active; in the data active = CPE inhibition above about 20%, passing the limit was not always enough; tested in BHK-21 cells;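 also: 0% = median of neutral control wells and 100% = median of positive control wells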
Starred values were filed as active, the others as inactive; ! = repeats disagree.

`O=C(Cc1ccccc1)N1CC2(C1)[C@H](c1ccccc1)[C@@H](CO)N2S(=O)(=O)Cc1ccccc1` gave ERp5 block -1.2, F508del corr 3.1 and DENV2 CPE rescue 33.4*.
Screening C[C@@H]1CN([C@@H](C)CO)C(=O)c2cc(NS(=O)(=O)c3ccccc3)ccc2O[C@@H](C)CCCCO[C@H]1CN(C)S(=O)(=O)c1ccc(Cl)cc1 returned ERp5 block -8.8, F508del corr -1.1 and DENV2 CPE rescue 3.2.
`O=S(=O)(NCc1cccnc1)c1ccc(Br)c2ccccc12` gave ERp5 block -1.2, PDI inh -1.6, F508del corr -0.2, Statin myotox sup 10.2, Cneo AK release 0.7 and DENV2 CPE rescue inconclusive.
For Cc1cccc(S(=O)(=O)N2C[C@H]3[C@@H](c4ccccc42)[C@H](CO)N3CC2CCCC2)c1 the results were ERp5 block 3.2, F508del corr 13.8*, Statin myotox sup 42.3, Cneo AK release 40.4 and DENV2 CPE rescue 3.5.
CCOC(=O)Nc1c(C(=O)OC)[nH]c2cc(OC)ccc12 was read as PDI inh 8.1, Statin myotox sup 107.5* and Cneo AK release -1.3.
For CCc1ccc(CNCc2cccnc2)cc1 the results were PDI inh -0.6, Statin myotox sup 113.8* and Cneo AK release -1.8.
Screening C[C@@H]1CN([C@@H](C)CO)C(=O)c2cccc(NS(=O)(=O)c3cn(C)cn3)c2O[C@H]1CN(C)S(=O)(=O)c1cn(C)cn1 returned ERp5 block 3.3, F508del corr 0.4, Statin myotox sup -22.8, Cneo AK release 1.0 and DENV2 CPE rescue -8.0.
`Cc1ccc2c(c1)N(CC(=O)NCCc1c[nH]c3ccccc13)C(=O)CO2` gave PDI inh 1.7, Statin myotox sup 79.7* and Cneo AK release -1.5.
Screening Cc1cccc(OCC(=O)NNC(=O)c2ccc([N+](=O)[O-])cc2)c1 returned ERp5 block -2.1, PDI inh 2.4, F508del corr -0.1, Statin myotox sup 6.1, Cneo AK release -1.5 and DENV2 CPE rescue -4.8.
CC(C)NC(=O)N1CCCCN2[C@H](C1)[C@H](c1ccc(C#Cc3ccccc3)cc1)[C@@H]2CO was read as ERp5 block 11.5, F508del corr 2.4, Cneo AK release -0.1 and DENV2 CPE rescue 13.1.
`O=C(CC1CC1)Nc1ccc2c(c1)[C@@H]1C[C@@H](CC(=O)N3CCc4ccccc4C3)O[C@H](CO)[C@@H]1O2` gave ERp5 block 0.4, F508del corr 1.6, Statin myotox sup 3.1, Cneo AK release 24.3 and DENV2 CPE rescue -1.9.
For COc1cc(CNc2nccn3ccnc23)cc(OC)c1 the results were ERp5 block 1.2, PDI inh 23.2, F508del corr -4.2, Statin myotox sup 2.5, Cneo AK release -0.8 and DENV2 CPE rescue 36.3*.
Screening CNC[C@@H]1Oc2ccc(NC(=O)NC3CCCCC3)cc2C(=O)N([C@@H](C)CO)C[C@H]1C returned ERp5 block 0.0, F508del corr 0.9, Statin myotox sup -0.2, Cneo AK release 1.8 and DENV2 CPE rescue 5.5.
`C[C@H]1CCCCO[C@H](CN(C)S(=O)(=O)c2ccc(F)cc2)[C@@H](C)CN([C@@H](C)CO)C(=O)c2cc(NC(=O)Nc3ccc(F)cc3)ccc2O1` gave F508del corr -0.9, Cneo AK release 12.1 and DENV2 CPE rescue -7.7.
CO[C@H]1CN(C)C(=O)c2ccc(NC(C)=O)cc2OC[C@H](C)N(Cc2cc(F)ccc2F)C[C@H]1C was read as ERp5 block -2.0, F508del corr -2.1, Statin myotox sup -1.7, Cneo AK release -0.1 and DENV2 CPE rescue 7.1.
Cc1nc(C(F)(F)F)ccc1C(=O)N1CCC1(C)C(=O)NCc1ccc(Cl)cc1 (stereo not given) was read as ERp5 block -0.7, PDI inh 3.6, F508del corr -4.8, Statin myotox sup -6.8, Cneo AK release 2.9 and DENV2 CPE rescue 68.8*.
O=C(O)C[C@H]1C[C@H]2c3cc(NC(=O)NC4CCCC4)ccc3O[C@H]2[C@@H](CO)O1 was read as ERp5 block -3.2, F508del corr 1.4, Statin myotox sup -4.2, Cneo AK release 1.8 and DENV2 CPE rescue 12.6.
COc1ccc(C(C)(NC(C)=O)c2nc(-c3cccc(F)c3)cs2)cc1 (stereo not given) was read as ERp5 block -0.9, PDI inh 5.5, F508del corr -0.7, Statin myotox sup 1.1, Cneo AK release -1.1 and DENV2 CPE rescue 28.6*.
C[C@H](CO)N1C[C@H](C)[C@H](CN(C)C(=O)Nc2ccc(C(F)(F)F)cc2)Oc2ccc(NS(=O)(=O)c3cccs3)cc2CC1=O was read as ERp5 block 15.6, F508del corr 0.7, Statin myotox sup -40.9, Cneo AK release 2.7 and DENV2 CPE rescue 15.4.
Screening N#C[C@H]1[C@@H](c2ccc(C#Cc3ccccc3F)cc2)[C@H](CO)N1C(=O)C1CCC1 returned ERp5 block 2.8, F508del corr -1.7, Statin myotox sup -3.3, Cneo AK release -4.3 and DENV2 CPE rescue 11.9.
`O=C(Nc1cccc(C(F)(F)F)c1)OCCN1CCN(Cc2ccccc2)CCC1=O` gave ERp5 block 3.2, PDI inh 0.0, F508del corr 5.6, Cneo AK release -1.0 and DENV2 CPE rescue 69.8*.
Screening C[C@H]1CCCCO[C@H](CN(C)Cc2ccncc2)[C@@H](C)CN([C@@H](C)CO)C(=O)c2cc(N(C)C)ccc2O1 returned ERp5 block 1.4, F508del corr -1.0, Statin myotox sup 6.7, Cneo AK release -3.1 and DENV2 CPE rescue 11.8.
Screening CN(C)S(=O)(=O)c1cccc(C(=O)Nc2ccccc2C(=O)NC2CC2)c1 returned ERp5 block -4.3, PDI inh 14.4, F508del corr -3.1, Statin myotox sup 1.3, Cneo AK release -0.7 and DENV2 CPE rescue 54.1*.
C[C@H]1CN([C@@H](C)CO)C(=O)Cc2cc(NC(=O)Nc3ccc(F)cc3)ccc2O[C@@H]1CN(C)S(=O)(=O)c1cccs1 was read as ERp5 block 3.1, F508del corr 1.5, Statin myotox sup -33.0, Cneo AK release 0.0 and DENV2 CPE rescue -3.0.
For CN1c2ccc(-c3ccccc3F)cc2[C@@H]2[C@@H](CCN2C(=O)Nc2cc(F)ccc2F)[C@@H]1CO the results were F508del corr 1.8, Statin myotox sup 15.1, Cneo AK release -9.0 and DENV2 CPE rescue 41.6*.
COc1cccc(C#Cc2ccc3c(c2)O[C@@H](CN(C)C)[C@H](C)CN([C@H](C)CO)S3(=O)=O)c1 was read as ERp5 block 7.6, F508del corr 0.9, Statin myotox sup -24.2, Cneo AK release 57.5 and DENV2 CPE rescue -3.0.
Cc1cccc(OCC(=O)NNC(=O)c2ccc3nc[nH]c3c2)c1 was read as ERp5 block -12.2, PDI inh 2.4, F508del corr 16.6*, Statin myotox sup 2.9, Cneo AK release 0.3 and DENV2 CPE rescue 0.7.
C[C@@H]1CCCCO[C@H](CN(C)Cc2ccc(Cl)c(Cl)c2)[C@@H](C)CN([C@@H](C)CO)C(=O)c2cc(NS(=O)(=O)c3ccccc3)ccc2O1 was read as ERp5 block 2.6, F508del corr 4.0, Cneo AK release -2.2 and DENV2 CPE rescue 24.2*.
